# Tests used:
# [1] = target: ATP-dependent translocase ABCB1 (Homo sapiens, UniProt P08183); assay: Reversal of human ABCB1-mediated multidrug resistance in HEK293/MDR19 cells assessed as fold change in colchicine IC50 at 1 uM after 72 hrs by CCK8 relative to colchicine IC50; format: cell-based
# In short: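 Cells were seeded at 5000/well for 24 h, then given colchicine, etoposide, mitoxantrone or topotecan ± non-toxic modulator (0.5–3.0 μM) for 72 h, with DMSO up to 0.5%. IC50 came from fitted curves (mean ± SD, three experiments). Fold-reversal = IC50 without modulator ÷ IC50 with modulator.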
# HEK293 = assay: Effect on Colchicine-induced cytotoxicity against HEK293 cells assessed as fold change in colchicine IC50 at 1 uM after 72 hrs by CCK8 assay relative to colchicine IC50; format: cell-based; details: human, hek293, 72 h
# In short: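 Reversal assay in parental pcDNA-HEK293 and transfected HEK293 lines (ABCB1 for colchicine, ABCC1 for etoposide, ABCG2 for mitoxantrone/topotecan). Substrate drug series was given with or without nontoxic modulator (0.5, 1.0, 2.0 or 3.0 μM) for 72 h, with a CCK-8 read-out. Fold-reversal is substrate IC50 without modulator divided by IC50 with modulator. Three independent experiments.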
# S1 [2] = assay: Induction of apoptosis in human S1 cells assessed as necrotic cells at 5 uM incubated for 48 hrs by annexin V/propidium iodide staining based flow cytometry (reference value: 0.2%); format: functional
# S1 [3] = assay: Induction of apoptosis in human S1 cells assessed as late apoptotic cells at 5 uM incubated for 48 hrs by annexin V/propidium iodide staining based flow cytometry (reference value: 3.6%); format: functional
# In short: (§1)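 S1 cells were exposed for 48 h to DMSO, 10 μM compound, 5 μM topotecan, or 5 μM topotecan plus 10 μM compound. They were then stained with 1.25 μg/mL annexin V–FITC and 0.1 mg/mL PI for 15 min at room temperature. 10000 cells per sample were analysed by flow cytometry; three independent experiments.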
# S1 [4] = assay: Induction of apoptosis in human S1 cells assessed as early apoptotic cells at 5 uM incubated for 48 hrs by annexin V/propidium iodide staining based flow cytometry (reference value: 2%); format: functional; in short: as §1
# S1 [5] = assay: Induction of apoptosis in human S1 cells assessed as viable cells at 5 uM incubated for 48 hrs by annexin V/propidium iodide staining based flow cytometry (reference value: 94.1%); format: functional; details: S1, 48 h, read-out: Activity
# ATP-dependent translocase ABCB1, sequence (P08183 whole entry): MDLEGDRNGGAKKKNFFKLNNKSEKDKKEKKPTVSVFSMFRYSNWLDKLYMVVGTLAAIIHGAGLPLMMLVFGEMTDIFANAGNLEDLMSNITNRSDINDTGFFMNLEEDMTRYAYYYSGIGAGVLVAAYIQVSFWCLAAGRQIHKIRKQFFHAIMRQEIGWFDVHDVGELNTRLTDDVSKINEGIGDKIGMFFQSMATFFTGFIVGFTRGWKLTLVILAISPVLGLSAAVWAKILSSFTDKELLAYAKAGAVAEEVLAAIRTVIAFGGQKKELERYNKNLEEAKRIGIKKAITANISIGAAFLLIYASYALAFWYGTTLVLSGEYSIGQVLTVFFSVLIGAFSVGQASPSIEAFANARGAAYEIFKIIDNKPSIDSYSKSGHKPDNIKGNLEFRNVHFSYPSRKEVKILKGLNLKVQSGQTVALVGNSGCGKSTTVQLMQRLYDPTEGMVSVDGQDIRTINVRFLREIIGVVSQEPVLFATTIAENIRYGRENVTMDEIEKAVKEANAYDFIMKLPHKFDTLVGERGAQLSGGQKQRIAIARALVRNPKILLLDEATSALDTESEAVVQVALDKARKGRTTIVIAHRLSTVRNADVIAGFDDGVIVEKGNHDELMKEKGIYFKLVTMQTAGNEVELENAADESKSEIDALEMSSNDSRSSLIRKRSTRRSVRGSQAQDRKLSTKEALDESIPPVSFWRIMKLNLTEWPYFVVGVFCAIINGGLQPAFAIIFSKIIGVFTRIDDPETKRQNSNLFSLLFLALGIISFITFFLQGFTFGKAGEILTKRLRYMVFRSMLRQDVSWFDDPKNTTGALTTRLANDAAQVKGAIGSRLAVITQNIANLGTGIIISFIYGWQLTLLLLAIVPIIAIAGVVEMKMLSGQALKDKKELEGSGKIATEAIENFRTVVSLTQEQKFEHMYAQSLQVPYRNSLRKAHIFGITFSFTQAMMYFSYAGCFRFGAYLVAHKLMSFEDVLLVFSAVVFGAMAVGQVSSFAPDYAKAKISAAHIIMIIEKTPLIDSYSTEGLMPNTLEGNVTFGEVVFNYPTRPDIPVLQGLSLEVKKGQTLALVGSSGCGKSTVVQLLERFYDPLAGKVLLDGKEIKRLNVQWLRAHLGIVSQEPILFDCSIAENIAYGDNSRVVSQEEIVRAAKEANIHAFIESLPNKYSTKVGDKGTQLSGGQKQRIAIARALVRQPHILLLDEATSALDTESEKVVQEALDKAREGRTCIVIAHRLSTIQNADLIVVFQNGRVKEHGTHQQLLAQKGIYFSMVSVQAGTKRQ
structure (smiles),measurement,setting,value
COc1cc2c(cc1OC)CN(CCc1ccc(NC(=O)c3cc(OC)c(OC)cc3NC(=O)c3cnc4ccccc4c3)cc1)CC2,fold change (FC),[1],12.5
same,fold change (FC),HEK293,1.1
CC[C@@]1(O)C(=O)OCc2c1cc1n(c2=O)Cc2cc3c(CN(C)C)c(O)ccc3nc2-1 [TOPOTECAN],Activity,S1 [2],3.5%
same,Activity,S1 [3],22.7%
same,Activity,S1 [4],31.2%
same,viability at 5 µM,S1 [5],42.7%

# — ChEMBL document CHEMBL4627381, “Licochalcone A Selectively Resensitizes ABCG2-Overexpressing Multidrug-Resistant Cancer Cells to Chemotherapeutic Drugs” (J Nat Prod, 2020)
